Experimental data from paper PMC8774845 (Plant Physiology, 2021).
“And” between values parts separate entries of the source, which are not always exact repeats. Equal values may be shown once. “Also recorded” adds a separate entry of the source. Read-outs that look alike come from different tables or passages of the source.

Legend:
PpADT-G [1] = assay: Inhibition of ADT activity by Phe, recombinant enzyme; format: biochemical, Pinus pinaster
Procedure, shortened: (§1)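 The Pinus pinaster ADT was used either as wild-type or as chimeras made by fusion PCR. It was His-tagged without the transit peptide, expressed in E. coli BL21 DE3 RIL and Ni-purified. About 1 µg of protein in 50 mM Tris pH 8.0 was preincubated 5 min with a range of Phe concentrations. Reaction started with 0.1 mM Agn at 30°C and was stopped with methanol. Phe product was quantified by UPLC/MS, with linearity checked over ≥5 min. At least duplicate; IC50 from kinetic fitting.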

PpADT-C [2] = assay: as above; format: biochemical, Pinus pinaster; conditions: read-out: ADT IC50 (μM of Phe), 0.1 mM of Agn
Procedure, shortened: as §1

PpADT-Gmut^1 [3] = assay: Inhibition of ADT activity by Phe, chimeric enzyme; format: biochemical, Pinus pinaster; conditions: read-out: ADT IC50 (μM of Phe), 0.1 mM of Agn
Procedure, shortened: as §1

PpADT-Cmut^1 [4] = assay: Inhibition of ADT activity by Phe, chimeric enzyme; format: biochemical, Pinus pinaster; conditions: read-out: ADT IC50 (μM of Phe), 0.1 mM of Agn
Procedure, shortened: as §1

PpADT-G [5] = assay: Inhibition of PDT activity by Phe, recombinant enzyme; format: biochemical, Pinus pinaster
Procedure, shortened: (§2)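 PDT reaction: about 5 µg of His-tagged, Ni-purified Pinus pinaster ADT (wild-type or fusion-PCR chimera) in 50 mM Tris pH 8.0 was preincubated 5 min with Phe. The reaction started with 1 mM Ppa at 30°C; Ppa content was first verified by HCl conversion. It was stopped with 2 M NaOH and left ≥10 min at room temperature. Phenylpyruvate was read at 321 nm against a calibration curve. At least duplicate; IC50, Ki and inhibition type came from kinetic fitting.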

PpADT-C [6] = assay: as above; format: biochemical, Pinus pinaster
Procedure, shortened: as §2

PpADT-Gmut^1 [7] = assay: Inhibition of PDT activity by Phe, chimeric enzyme; format: biochemical, Pinus pinaster
Procedure, shortened: as §2

PpADT-Cmut^1 [8] = assay: Inhibition of PDT activity by Phe, chimeric enzyme; format: biochemical, Pinus pinaster
Procedure, shortened: as §2

PpADT-Gmut^6 = assay: Inhibition of PDT activity by Phe, mutant enzyme; format: biochemical, Pinus pinaster; conditions: read-out: IC50 (μM) for Phe; PDT reaction, 1 mM of substrate (Ppa); Thr303→Ala, Leu304→Gln
Procedure, shortened: (§3)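 Ni-purified His-tagged mutants, expressed in E. coli BL21 DE3 RIL, were assayed for PDT activity. About 5 µg protein in 50 mM Tris pH 8.0 was preincubated 5 min at 30°C with varying Phe. Reactions were started with 1 mM prephenate, stopped with 2 M NaOH and read at 321 nm against a phenylpyruvate calibration. Runs were in triplicate, linear ≥5 min, with IC50 obtained by kinetic fitting.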

PpADT-Gmut^62 = assay: Inhibition of PDT activity by Phe, mutant enzyme; format: biochemical, Pinus pinaster; conditions: read-out: IC50 (μM) for Phe; PDT reaction, 1 mM of substrate (Ppa); Thr303→Ala, Leu304→His
Procedure, shortened: as §3

PpADT-Gmut^8 [9] = assay: Inhibition of PDT activity by Phe, mutant enzyme; format: biochemical, Pinus pinaster; conditions: read-out: IC50 (μM) for Phe; PDT reaction, 1 mM of substrate (Ppa); Pro308→Thr, Gly309→Ser
Procedure, shortened: as §3

PpADT-Gmut^9 = assay: Inhibition of PDT activity by Phe, mutant enzyme; format: biochemical, Pinus pinaster; conditions: read-out: IC50 (μM) for Phe; PDT reaction, 1 mM of substrate (Ppa); Ala314→Val, Ala316→Ser, Val317→Ala
Procedure, shortened: as §3

PpADT-Gmut^11 = assay: Inhibition of PDT activity by Phe, mutant enzyme; format: biochemical, Pinus pinaster; conditions: read-out: IC50 (μM) for Phe; PDT reaction, 1 mM of substrate (Ppa); Ala314→Val
Procedure, shortened: (§4)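 PpADT-G point mutants were made by site-directed mutagenesis, expressed His-tagged in E. coli BL21 DE3 RIL and Ni-purified. About 5 µg of protein in 50 mM Tris pH 8.0 was preincubated 5 min with varying Phe. The PDT reaction started with 1 mM Ppa at 30°C and was stopped with 2 M NaOH. Phenylpyruvate was read by absorbance at 321 nm against a phenylpyruvate calibration. Triplicate; IC50 was fitted.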

PpADT-Gmut^12 = assay: Inhibition of PDT activity by Phe, mutant enzyme; format: biochemical, Pinus pinaster; conditions: read-out: IC50 (μM) for Phe; PDT reaction, 1 mM of substrate (Ppa); Ala316→Ser
Procedure, shortened: as §4

PpADT-Gmut^13 = assay: Inhibition of PDT activity by Phe, mutant enzyme; format: biochemical, Pinus pinaster; conditions: read-out: IC50 (μM) for Phe; PDT reaction, 1 mM of substrate (Ppa); Val317→Ala
Procedure, shortened: as §4

PpADT-Gmut^16 = assay: Inhibition of PDT activity by Phe, mutant enzyme; format: biochemical, Pinus pinaster; conditions: read-out: IC50 (μM) for Phe; PDT reaction, 1 mM of substrate (Ppa); Ala316→Ser, Val317→Ala
Procedure, shortened: as §3

PpADT-Gmut^10 = assay: Inhibition of PDT activity by Phe, mutant enzyme; format: biochemical, Pinus pinaster; conditions: read-out: IC50 (μM) for Phe; PDT reaction, 1 mM of substrate (Ppa); Leu320→Phe, Asn324→Ser
Procedure, shortened: as §3

PpADT-Gmut^102 = assay: Inhibition of PDT activity by Phe, mutant enzyme; format: biochemical, Pinus pinaster; conditions: read-out: IC50 (μM) for Phe; PDT reaction, 1 mM of substrate (Ppa); Leu320→Phe
Procedure, shortened: as §4

PpADT-Gmut^103 = assay: Inhibition of PDT activity by Phe, mutant enzyme; format: biochemical, Pinus pinaster; conditions: read-out: IC50 (μM) for Phe; PDT reaction, 1 mM of substrate (Ppa); Asn324→Ser
Procedure, shortened: as §4

PpADT-Gmut^8 [10] = assay: Effect of 100 μM Phe over ADT activity, mutant enzyme; format: biochemical, Pinus pinaster; conditions: Phe at 100 µM
Procedure, shortened: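 His-tagged recombinant mutant enzyme without its transit peptide, expressed in E. coli BL21 DE3 RIL and Ni-purified. About 1 µg protein in 50 mM Tris pH 8.0 was preincubated 5 min at 30°C with 100 µM Phe. Arogenate was added to start the reaction, and methanol stopped it. Phe formed was quantified by UPLC/MS against a pure-Phe calibration. Activity is relative to the no-Phe control; error bars sd.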

AtADT1 = AtADT1 (Arabidopsis thaliana, UniProt Q9SA96); assay: Effect of 100 μM Phe over ADT activity, recombinant type-I ADT; format: biochemical, A. thaliana; conditions: 100 µM of Phe, 100 µM of substrate (Agn), compared to control (absence of Phe)
Procedure, shortened: (§5)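 Type-I or type-II plant ADT ORFs were cloned from cDNA into pET30b without the putative plastid transit peptide and with a C-terminal His tag. Proteins were expressed in E. coli BL21 DE3 RIL (0.5 mM IPTG, 18–20 h at 12°C) and Ni-purified. About 1 µg was preincubated 5 min with 100 µM Phe in 50 mM Tris pH 8.0. Reaction started with 100 µM Agn at 30°C and was stopped with methanol. Phe formed was quantified by UPLC/MS. Activity is relative to the no-Phe control (100%); triplicate.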

Potri11G4700 = assay: as above; format: biochemical, Populus trichocarpa; conditions: 100 µM of Phe, 100 µM of substrate (Agn), compared to control (absence of Phe)
Procedure, shortened: as §5

Niben8991 = assay: as above; format: biochemical, Nicotiana benthamiana; conditions: 100 µM of Phe, 100 µM of substrate (Agn), compared to control (absence of Phe)
Procedure, shortened: as §5

Cucsa52640 = assay: as above; format: biochemical, Cucumis sativus; conditions: 100 µM of Phe, 100 µM of substrate (Agn), compared to control (absence of Phe)
Procedure, shortened: as §5

AtADT4 = AtADT4 (Arabidopsis thaliana, UniProt O22241); assay: Effect of 100 μM Phe over ADT activity, recombinant type-II ADT; format: biochemical, A. thaliana; conditions: 100 µM of Phe, 100 µM of substrate (Agn)
Procedure, shortened: as §5

Potri4G188100 = assay: as above; format: biochemical, P. trichocarpa; conditions: 100 µM of Phe, 100 µM of substrate (Agn)
Procedure, shortened: as §5

Orysa4G33390 = assay: as above; format: biochemical, O. sativa; conditions: 100 µM of Phe, 100 µM of substrate (Agn)
Procedure, shortened: as §5

Zeama2G125923 = assay: as above; format: biochemical, Zea mays; conditions: 100 µM of Phe, 100 µM of substrate (Agn)
Procedure, shortened: as §5

ADT activity = conditions: read-out: IC50 for ADT activity; crude plant extracts; ref Jung et al., 1986; cited from earlier work
plastidial CM [11] = conditions: read-out: Ki, inhibition of plastidial CM by Phe; ref Benesova and Bode, 1992; cited from earlier work
plastidial CM [12] = conditions: read-out: Ki, inhibition of plastidial CM by Phe; ref Kuroki and Conn, 1988; cited from earlier work
plastidial CM [13] = conditions: read-out: IC50, inhibition of plastidial CM by Phe; ref Westfall et al., 2014; cited from earlier work
plastidial CM [14] = conditions: read-out: IC50, inhibition of plastidial CM by Phe; ref Kroll et al., 2017; cited from earlier work
[15] = read-out: PDT IC50 (μM of Phe), 1 mM of Ppa

Chain of AtADT4 (O22241 35-424): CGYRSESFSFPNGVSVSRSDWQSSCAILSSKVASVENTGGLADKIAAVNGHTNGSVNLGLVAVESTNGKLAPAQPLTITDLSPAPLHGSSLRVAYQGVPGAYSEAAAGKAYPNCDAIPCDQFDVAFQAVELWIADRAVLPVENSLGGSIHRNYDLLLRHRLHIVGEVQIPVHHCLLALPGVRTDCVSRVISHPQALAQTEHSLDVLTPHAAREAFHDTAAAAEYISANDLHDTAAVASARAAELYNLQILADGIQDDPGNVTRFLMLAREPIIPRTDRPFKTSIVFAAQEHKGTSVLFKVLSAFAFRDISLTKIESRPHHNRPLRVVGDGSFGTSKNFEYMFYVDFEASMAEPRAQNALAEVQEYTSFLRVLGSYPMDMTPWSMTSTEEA
Chain of AtADT1 (Q9SA96 49-392): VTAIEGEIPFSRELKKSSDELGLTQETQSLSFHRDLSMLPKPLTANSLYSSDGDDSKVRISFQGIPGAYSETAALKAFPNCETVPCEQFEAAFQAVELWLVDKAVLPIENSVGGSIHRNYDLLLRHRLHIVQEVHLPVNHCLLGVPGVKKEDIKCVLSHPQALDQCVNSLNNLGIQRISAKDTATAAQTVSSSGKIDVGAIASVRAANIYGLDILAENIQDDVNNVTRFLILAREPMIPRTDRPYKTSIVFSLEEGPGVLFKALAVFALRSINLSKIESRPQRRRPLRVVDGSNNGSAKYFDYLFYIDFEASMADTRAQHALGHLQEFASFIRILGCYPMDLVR

ADT activity at 100 µM of Phe (PpADT-G [1]; 100 µM of Phe): mostly inactive
IC50 (PpADT-G [1]; read-out: ADT IC50 (μM of Phe), ADT activity, 0.1 mM of Agn): 27.6 ± 1.5 µM
IC50 (PpADT-C [2]): > 100 µM
IC50 (PpADT-Gmut^1 [3]): > 100 µM
IC50 (PpADT-Cmut^1 [4]): ~52.8 µM and 52.8 µM
Proposed type of inhibition (PpADT-G [5]): Uncompetitive
IC50 (PpADT-G [5]; [15]): 47.7 ± 3 µM
Ki (PpADT-G [5]; read-out: PDT K i (μM of Phe)): 28.1 ± 1 µM
Proposed type of inhibition (PpADT-C [6]): Cooperative
IC50 (PpADT-C [6]; [15]): 320 µM
Proposed type of inhibition (PpADT-Gmut^1 [7]): allosteric; also recorded: Cooperative
IC50 (PpADT-Gmut^1 [7]; [15]): 390 ± 15.4 µM
Proposed type of inhibition (PpADT-Cmut^1 [8]): Uncompetitive
IC50 (PpADT-Cmut^1 [8]; [15]): ~36.1 µM and 36.1 µM
Ki (PpADT-Cmut^1 [8]; read-out: PDT K i (μM of Phe)): 170 ± 16.3 µM
IC50 (PpADT-Gmut^6): 333 ± 8 µM
IC50 (PpADT-Gmut^62): 333.5 ± 3.1 µM
IC50 (PpADT-Gmut^8 [9]): 445 µM
IC50 (PpADT-Gmut^9): 17.5 ± 3.7 µM
IC50 (PpADT-Gmut^11): 14.6 ± 2.3 µM
IC50 (PpADT-Gmut^12): 26 ± 4.8 µM
IC50 (PpADT-Gmut^13): 23.6 ± 1.4 µM
IC50 (PpADT-Gmut^16): 17.2 ± 0.2 µM
IC50 (PpADT-Gmut^10): 184 ± 24.7 µM
IC50 (PpADT-Gmut^102): 135.4 ± 0.7 µM
IC50 (PpADT-Gmut^103): 234 ± 4.9 µM
decrease in ADT activity (AtADT1): > 90%
effect on ADT activity (AtADT4): not substantially affected
SMILES: N[C@@H](Cc1ccccc1)C(=O)O [Phe, phenylalanine]
Phe-mediated inhibition of ADT activity compared to the wild-type (PpADT-Gmut^8 [10]): more resistant to inhibition than the wild-type
decrease in ADT activity (Potri11G4700): > 90%
decrease in ADT activity (Niben8991): > 90%
decrease in ADT activity (Cucsa52640): > 90%
effect on ADT activity (Potri4G188100): not substantially affected
effect on ADT activity (Orysa4G33390): not substantially affected
effect on ADT activity (Zeama2G125923): not substantially affected
IC50 (ADT activity): ~35 µM
Ki (plastidial CM [11]): 1100 µM
Ki (plastidial CM [12]): 550 µM
IC50 (plastidial CM [13]): 50 µM
IC50 (plastidial CM [14]): 82 µM
